Reference: ChEMBL document CHEMBL4715736, “Identification of anticancer agents based on the thieno[2,3-b]pyridine and 1H-pyrazole molecular scaffolds” (2016)

Columns and labels:
Type in all cases: functional
[1] = tested on: T47D; test: Growth inhibition of human T47D cells assessed as cell growth at 100 uM incubated for 48 hrs by sulforhodamine B assay relative to control; settings: read-out: Activity
[2] = tested on: MDA-MB-468; test: Growth inhibition of human MDA-MB-468 cells assessed as cell growth at 1 uM incubated for 48 hrs by sulforhodamine B assay relative to control; settings: read-out: Activity
[3] = tested on: M14; test: Growth inhibition of human M14 cells assessed as cell growth at 100 uM incubated for 48 hrs by sulforhodamine B assay relative to control; settings: read-out: Activity
[4] = tested on: OVCAR-3; test: Growth inhibition of human OVCAR-3 cells assessed as cell growth at 0.1 uM incubated for 48 hrs by sulforhodamine B assay relative to control; settings: read-out: Activity
[5] = tested on: MDA-MB-468; test: Growth inhibition of human MDA-MB-468 cells assessed as cell growth at 100 uM incubated for 48 hrs by sulforhodamine B assay relative to control; settings: read-out: Activity
[6] = tested on: SF-295; test: Growth inhibition of human SF-295 cells assessed as cell growth at 0.01 uM incubated for 48 hrs by sulforhodamine B assay relative to control; settings: read-out: Activity
[7] = tested on: U-251; test: Growth inhibition of human U-251 cells assessed as cell growth at 1 uM incubated for 48 hrs by sulforhodamine B assay relative to control; settings: read-out: Activity
[8] = tested on: Malme-3M; test: Growth inhibition of human Malme-3M cells assessed as cell growth at 0.1 uM incubated for 48 hrs by sulforhodamine B assay relative to control; settings: read-out: Activity
[9] = tested on: MCF7; test: Growth inhibition of human MCF7 cells incubated for 48 hrs by sulforhodamine B assay; settings: for CC50: read-out: LC50 (the source's name)
Outline: (§1)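 NCI60 panel at the NCI Developmental Therapeutics Program. Only compounds active in the 10 µM screen went to dose-response testing. GI50, the concentration giving 50% of maximal inhibition of proliferation, and TGI, the concentration giving total growth inhibition, were derived from the dose-response curves.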

[10] = tested on: Malme-3M; test: Growth inhibition of human Malme-3M cells assessed as cell growth at 100 uM incubated for 48 hrs by sulforhodamine B assay relative to control; settings: read-out: Activity
[11] = tested on: SW-620; test: Growth inhibition of human SW-620 cells assessed as cell growth at 1 uM incubated for 48 hrs by sulforhodamine B assay relative to control; settings: read-out: Activity
[12] = tested on: OVCAR-4; test: Growth inhibition of human OVCAR-4 cells assessed as cell growth at 0.1 uM incubated for 48 hrs by sulforhodamine B assay relative to control; settings: read-out: Activity
[13] = tested on: SF-539; test: Growth inhibition of human SF-539 cells assessed as cell growth at 1 uM incubated for 48 hrs by sulforhodamine B assay relative to control; settings: read-out: Activity
[14] = tested on: LOX IMVI; test: Growth inhibition of human LOX IMVI cells assessed as cell growth at 100 uM incubated for 48 hrs by sulforhodamine B assay relative to control; settings: read-out: Activity
[15] = tested on: RPMI-8226; test: Growth inhibition of human RPMI-8226 cells incubated for 48 hrs by sulforhodamine B assay
Outline: (§2)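 NCI DTP 60-line human tumour panel. Dose-response curves were run only for ligands active in the initial 10 µM screen. GI50 (concentration giving 50% of maximal inhibition of proliferation) and TGI (concentration giving total growth inhibition) were derived from these curves.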

[16] = tested on: IGROV-1; test: Growth inhibition of human IGROV-1 cells assessed as cell growth at 0.1 uM incubated for 48 hrs by sulforhodamine B assay relative to control; settings: read-out: Activity
[17] = tested on: UACC-62; test: Growth inhibition of human UACC-62 cells assessed as cell growth at 0.01 uM incubated for 48 hrs by sulforhodamine B assay relative to control; settings: read-out: Activity
[18] = tested on: SK-MEL-28; test: Growth inhibition of human SK-MEL-28 cells assessed as cell growth at 0.01 uM incubated for 48 hrs by sulforhodamine B assay relative to control; settings: read-out: Activity
[19] = tested on: K562; test: Growth inhibition of human K562 cells assessed as cell growth at 0.1 uM incubated for 48 hrs by sulforhodamine B assay relative to control; settings: read-out: Activity
[20] = tested on: U-251; test: Growth inhibition of human U-251 cells assessed as cell growth at 0.1 uM incubated for 48 hrs by sulforhodamine B assay relative to control; settings: read-out: Activity
[21] = tested on: SW-620; test: Growth inhibition of human SW-620 cells assessed as cell growth at 100 uM incubated for 48 hrs by sulforhodamine B assay relative to control; settings: read-out: Activity
[22] = tested on: KM12; test: Growth inhibition of human KM12 cells incubated for 48 hrs by sulforhodamine B assay; outline: as §1
[23] = tested on: A498; test: Growth inhibition of human A498 cells assessed as cell growth at 100 uM incubated for 48 hrs by sulforhodamine B assay relative to control; settings: read-out: Activity
Outline: (§3)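 NCI Developmental Therapeutics Program NCI60 panel. Compounds that were active in the 10 µM one-dose screen went on to dose–response testing. Growth at each concentration is expressed relative to untreated control (100%). GI50 (concentration giving 50% of maximal inhibition of proliferation) and TGI (concentration giving total growth inhibition) were derived from the curves.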

[24] = tested on: ACHN; test: Growth inhibition of human ACHN cells assessed as cell growth at 0.1 uM incubated for 48 hrs by sulforhodamine B assay relative to control; settings: read-out: Activity
[25] = tested on: HOP-92; test: Growth inhibition of human HOP-92 cells assessed as cell growth at 0.01 uM incubated for 48 hrs by sulforhodamine B assay relative to control; settings: read-out: Activity
[26] = tested on: MDA-MB-435; test: Growth inhibition of human MDA-MB-435 cells assessed as cell growth at 1 uM incubated for 48 hrs by sulforhodamine B assay relative to control; settings: read-out: Activity
[27] = tested on: NCI-H23; test: Growth inhibition of human NCI-H23 cells assessed as cell growth at 1 uM incubated for 48 hrs by sulforhodamine B assay relative to control; settings: read-out: Activity
[28] = tested on: SK-MEL-2; test: Growth inhibition of human SK-MEL-2 cells incubated for 48 hrs by sulforhodamine B assay; outline: as §2
[29] = tested on: BT-549; test: Growth inhibition of human BT-549 cells assessed as cell growth at 100 uM incubated for 48 hrs by sulforhodamine B assay relative to control; settings: read-out: Activity
[30] = tested on: ACHN; test: Growth inhibition of human ACHN cells incubated for 48 hrs by sulforhodamine B assay; settings: for CC50: read-out: LC50 (the source's name); outline: as §3
[31] = tested on: SNB-19; test: Growth inhibition of human SNB-19 cells assessed as cell growth at 1 uM incubated for 48 hrs by sulforhodamine B assay relative to control; settings: read-out: Activity
[32] = tested on: HOP-92; test: Growth inhibition of human HOP-92 cells assessed as cell growth at 100 uM incubated for 48 hrs by sulforhodamine B assay relative to control; settings: read-out: Activity
[33] = tested on: A549; test: Growth inhibition of human A549/ATCC cells assessed as cell growth at 1 uM incubated for 48 hrs by sulforhodamine B assay relative to control; settings: read-out: Activity; outline: as §3
[34] = tested on: 786-0; test: Growth inhibition of human 786-0 cells assessed as cell growth at 100 uM incubated for 48 hrs by sulforhodamine B assay relative to control; settings: read-out: Activity
[35] = tested on: OVCAR-3; test: Growth inhibition of human OVCAR-3 cells assessed as cell growth at 0.01 uM incubated for 48 hrs by sulforhodamine B assay relative to control; settings: read-out: Activity

COc1cccc(NC(=O)c2sc3nc4c(cc3c2N)CN(Cc2ccccc2)CC4)c1
growth at 100 µM [1]: -19%
growth at 1 µM [2]: 64%
growth at 100 µM [3]: -4%
growth at 0.1 µM [4]: 103%
growth at 100 µM [5]: -8%
growth at 0.01 µM [6]: 87%
growth at 1 µM [7]: 72%
growth at 0.1 µM [8]: 89%
GI50 [9]: 0.62 µM
TGI [9]: > 100 µM
CC50 [9]: > 100 µM
growth at 100 µM [10]: -42%
growth at 1 µM [11]: 57%
growth at 0.1 µM [12]: 93%
growth at 1 µM [13]: 79%
growth at 100 µM [14]: -15%
GI50 [15]: 38.9 µM
LC50 [15]: > 100 µM
TGI [15]: > 100 µM
growth at 0.1 µM [16]: 102%
growth at 0.01 µM [17]: 94%
growth at 0.01 µM [18]: 97%
growth at 0.1 µM [19]: 101%
growth at 0.1 µM [20]: 98%
growth at 100 µM [21]: -5%
GI50 [22]: 11.8 µM
LC50 [22]: > 100 µM
TGI [22]: 40.3 µM
growth at 100 µM [23]: -47%
growth at 0.1 µM [24]: 101%
growth at 0.01 µM [25]: 90%
growth at 1 µM [26]: 4%
growth at 1 µM [27]: 89%
GI50 [28]: 10.3 µM
LC50 [28]: > 100 µM
TGI [28]: 44.5 µM
growth at 100 µM [29]: -32%
GI50 [30]: 3.46 µM
TGI [30]: 64.5 µM
CC50 [30]: > 100 µM
growth at 1 µM [31]: 82%
growth at 100 µM [32]: -38%
growth at 1 µM [33]: 88%
growth at 100 µM [34]: -47%
growth at 0.01 µM [35]: 107%

Cc1cccc(NC(=O)c2sc3nc4c(cc3c2N)C(=O)CCC4)c1
growth at 100 µM [1]: -2%
growth at 1 µM [2]: 5%
growth at 100 µM [3]: -48%
growth at 0.1 µM [4]: 81%
growth at 100 µM [5]: 5%
growth at 0.01 µM [6]: 88%
growth at 1 µM [7]: 17%
growth at 0.1 µM [8]: 64%
GI50 [9]: 0.145 µM
TGI [9]: > 100 µM
CC50 [9]: > 100 µM
growth at 100 µM [10]: -16%
growth at 1 µM [11]: 19%
growth at 0.1 µM [12]: 82%
growth at 1 µM [13]: -38%
growth at 100 µM [14]: -75%
GI50 [15]: 0.57 µM
LC50 [15]: > 100 µM
TGI [15]: > 100 µM
growth at 0.1 µM [16]: 86%
growth at 0.01 µM [17]: 94%
growth at 0.01 µM [18]: 93%
growth at 0.1 µM [19]: 44%
growth at 0.1 µM [20]: 74%
growth at 100 µM [21]: 3%
GI50 [22]: 0.21 µM
LC50 [22]: > 100 µM
TGI [22]: > 100 µM
growth at 100 µM [23]: -53%
growth at 0.1 µM [24]: 91%
growth at 0.01 µM [25]: 87%
growth at 1 µM [26]: -61%
growth at 1 µM [27]: 35%
GI50 [28]: 0.254 µM
LC50 [28]: > 100 µM
TGI [28]: > 100 µM
growth at 100 µM [29]: -11%
GI50 [30]: 0.0224 µM
TGI [30]: ≥ 100 µM
CC50 [30]: > 100 µM
growth at 1 µM [31]: 33%
growth at 100 µM [32]: -40%
growth at 1 µM [33]: 19%
growth at 100 µM [34]: 2%
growth at 0.01 µM [35]: 98%
